Experimental data taken from ChEMBL document CHEMBL1152521, “Synthesis and biological evaluation of radioiodinated 2,5-diphenyl-1,3,4-oxadiazoles for detecting beta-amyloid plaques in the brain” (Bioorg Med Chem, 2009).
Calls of active or inactive are those of the source. The rule behind the calls is not given here.

Columns and labels:
Mus musculus [1] = species: Mus musculus; assay: Binding affinity to amyloid beta (1-42) in normal mouse brain at 100 uM after 30 mins by thioflavin S staining-based fluorescence microscopic analysis
[2] = Octanol-phosphate buffer partition coefficient, log P at pH 7.4 by gamma counting of radioactivity
[3] = Displacement of [125I]IMPY from aggregated amyloid beta (1-42) by gamma counting
Mus musculus [4] = species: Mus musculus; assay: Binding affinity to amyloid beta (1-42) in brain of transgenic 2576 mouse Alzheimer's model at 100 uM after 30 mins by thioflavin S staining-based fluorescence microscopic analysis
Brain [5] = assay: Biodistribution in ddY mouse brain at 0.2 to 0.4 uCi, iv after 10 mins post-injection by gamma counting; assay type: ADME, organism-based; details: in vivo
Outline: (§1)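 Normal ddY mice (5-week-old, 22-25 g) received 0.2–0.4 μCi of the 125I-labelled agent by tail-vein injection in 100 μL saline containing 10 μL ethanol. Animals were killed at 2, 10, 30 or 60 min, and organs were removed, weighed and gamma counted. Values are % injected dose per gram, mean (SD) of 4-6 animals.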

Intestine [6] = assay: Biodistribution in ddY mouse intestine at 0.2 to 0.4 uCi, iv after 10 mins post-injection by gamma counting; assay type: ADME, organism-based; details: in vivo
Outline: as §1

Stomach [7] = assay: Biodistribution in ddY mouse stomach assessed per organ at 0.2 to 0.4 uCi, iv after 10 mins post-injection by gamma counting; assay type: ADME, organism-based; details: in vivo
Outline: (§2)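 Normal ddY mice (5-week-old, 22-25 g) were injected by tail vein with 0.2–0.4 μCi of 125I ligand in saline (100 μL) containing 10 μL ethanol. At 2, 10, 30 or 60 min the stomach was removed and gamma counted. Values are % injected dose per organ, mean (SD) of 4-6 animals.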

Pancreas [8] = assay: Biodistribution in ddY mouse pancreas at 0.2 to 0.4 uCi, iv after 2 mins post-injection by gamma counting; assay type: ADME, organism-based; details: in vivo
Outline: as §1

Stomach [9] = assay: Biodistribution in ddY mouse stomach assessed per organ at 0.2 to 0.4 uCi, iv after 2 mins post-injection by gamma counting; assay type: ADME, organism-based; details: in vivo
Outline: as §2

Spleen [10] = assay: Biodistribution in ddY mouse spleen at 0.2 to 0.4 uCi, iv after 10 mins post-injection by gamma counting; assay type: ADME, organism-based; details: in vivo
Outline: as §1

Brain [11] = assay: Biodistribution in ddY mouse brain at 0.2 to 0.4 uCi, iv after 60 mins post-injection by gamma counting; assay type: ADME, organism-based; details: in vivo, 1 h
Outline: as §1

Kidney [12] = assay: Biodistribution in ddY mouse kidney at 0.2 to 0.4 uCi, iv after 30 mins post-injection by gamma counting; assay type: ADME, organism-based; details: in vivo, 0.5 h
Outline: as §1

Pancreas [13] = assay: Biodistribution in ddY mouse pancreas at 0.2 to 0.4 uCi, iv after 60 mins post-injection by gamma counting; assay type: ADME, organism-based; details: in vivo, 1 h
Outline: as §1

Intestine [14] = assay: Biodistribution in ddY mouse intestine at 0.2 to 0.4 uCi, iv after 30 mins post-injection by gamma counting; assay type: ADME, organism-based; details: in vivo, 0.5 h
Outline: as §1

Stomach [15] = assay: Biodistribution in ddY mouse stomach assessed per organ at 0.2 to 0.4 uCi, iv after 60 mins post-injection by gamma counting; assay type: ADME, organism-based; details: in vivo, 1 h
Outline: as §2

Intestine [16] = assay: Biodistribution in ddY mouse intestine at 0.2 to 0.4 uCi, iv after 2 mins post-injection by gamma counting; assay type: ADME, organism-based; details: in vivo
Outline: as §1

Heart [17] = assay: Biodistribution in ddY mouse heart at 0.2 to 0.4 uCi, iv after 2 mins post-injection by gamma counting; assay type: ADME, organism-based; details: in vivo
Outline: as §1

Heart [18] = assay: Biodistribution in ddY mouse heart at 0.2 to 0.4 uCi, iv after 30 mins post-injection by gamma counting; assay type: ADME, organism-based; details: in vivo, 0.5 h
Outline: as §1

Heart [19] = assay: Biodistribution in ddY mouse heart at 0.2 to 0.4 uCi, iv after 60 mins post-injection by gamma counting; assay type: ADME, organism-based; details: in vivo, 1 h
Outline: as §1

Blood [20] = assay: Biodistribution in ddY mouse blood at 0.2 to 0.4 uCi, iv after 30 mins post-injection by gamma counting; assay type: ADME, organism-based; details: in vivo, 0.5 h
Outline: as §1

Brain [21] = assay: Biodistribution in ddY mouse brain at 0.2 to 0.4 uCi, iv after 2 mins post-injection by gamma counting; assay type: ADME, organism-based; details: in vivo
Outline: as §1

Spleen [22] = assay: Biodistribution in ddY mouse spleen at 0.2 to 0.4 uCi, iv after 60 mins post-injection by gamma counting; assay type: ADME, organism-based; details: in vivo, 1 h
Outline: as §1

Liver [23] = assay: Biodistribution in ddY mouse liver at 0.2 to 0.4 uCi, iv after 30 mins post-injection by gamma counting; assay type: ADME, organism-based; details: in vivo, 0.5 h
Outline: as §1

Blood [24] = assay: Biodistribution in ddY mouse blood at 0.2 to 0.4 uCi, iv after 10 mins post-injection by gamma counting; assay type: ADME, organism-based; details: in vivo
Outline: as §1

Stomach [25] = assay: Biodistribution in ddY mouse stomach assessed per organ at 0.2 to 0.4 uCi, iv after 30 mins post-injection by gamma counting; assay type: ADME, organism-based; details: in vivo, 0.5 h
Outline: as §2

Pancreas [26] = assay: Biodistribution in ddY mouse pancreas at 0.2 to 0.4 uCi, iv after 30 mins post-injection by gamma counting; assay type: ADME, organism-based; details: in vivo, 0.5 h
Outline: as §1

Heart [27] = assay: Biodistribution in ddY mouse heart at 0.2 to 0.4 uCi, iv after 10 mins post-injection by gamma counting; assay type: ADME, organism-based; details: in vivo
Outline: as §1

Liver [28] = assay: Biodistribution in ddY mouse liver at 0.2 to 0.4 uCi, iv after 2 mins post-injection by gamma counting; assay type: ADME, organism-based; details: in vivo
Outline: as §1

Intestine [29] = assay: Biodistribution in ddY mouse intestine at 0.2 to 0.4 uCi, iv after 60 mins post-injection by gamma counting; assay type: ADME, organism-based; details: in vivo, 1 h
Outline: as §1

Kidney [30] = assay: Biodistribution in ddY mouse kidney at 0.2 to 0.4 uCi, iv after 10 mins post-injection by gamma counting; assay type: ADME, organism-based; details: in vivo
Outline: as §1

Liver [31] = assay: Biodistribution in ddY mouse liver at 0.2 to 0.4 uCi, iv after 60 mins post-injection by gamma counting; assay type: ADME, organism-based; details: in vivo, 1 h
Outline: as §1

Kidney [32] = assay: Biodistribution in ddY mouse kidney at 0.2 to 0.4 uCi, iv after 2 mins post-injection by gamma counting; assay type: ADME, organism-based; details: in vivo
Outline: as §1

Blood [33] = assay: Biodistribution in ddY mouse blood at 0.2 to 0.4 uCi, iv after 2 mins post-injection by gamma counting; assay type: ADME, organism-based; details: in vivo
Outline: as §1

Spleen [34] = assay: Biodistribution in ddY mouse spleen at 0.2 to 0.4 uCi, iv after 2 mins post-injection by gamma counting; assay type: ADME, organism-based; details: in vivo
Outline: as §1

Spleen [35] = assay: Biodistribution in ddY mouse spleen at 0.2 to 0.4 uCi, iv after 30 mins post-injection by gamma counting; assay type: ADME, organism-based; details: in vivo, 0.5 h
Outline: as §1

Kidney [36] = assay: Biodistribution in ddY mouse kidney at 0.2 to 0.4 uCi, iv after 60 mins post-injection by gamma counting; assay type: ADME, organism-based; details: in vivo, 1 h
Outline: as §1

Liver [37] = assay: Biodistribution in ddY mouse liver at 0.2 to 0.4 uCi, iv after 10 mins post-injection by gamma counting; assay type: ADME, organism-based; details: in vivo
Outline: as §1

Blood [38] = assay: Biodistribution in ddY mouse blood at 0.2 to 0.4 uCi, iv after 60 mins post-injection by gamma counting; assay type: ADME, organism-based; details: in vivo, 1 h
Outline: as §1

Brain [39] = assay: Biodistribution in ddY mouse brain at 0.2 to 0.4 uCi, iv after 30 mins post-injection by gamma counting; assay type: ADME, organism-based; details: in vivo, 0.5 h
Outline: as §1

Pancreas [40] = assay: Biodistribution in ddY mouse pancreas at 0.2 to 0.4 uCi, iv after 10 mins post-injection by gamma counting; assay type: ADME, organism-based; details: in vivo
Outline: as §1

SMILES: CN(C)c1ccc(-c2nnc(-c3ccc(I)cc3)o2)cc1
- Activity (Mus musculus [1]): inactive
- logD [2]: 2.43
- Ki [3]: 20.1 nM
- Activity (Mus musculus [4]): Active

SMILES: COc1ccc(-c2nnc(-c3ccc(I)cc3)o2)cc1
- logD [2]: 2.58
- Ki [3]: 46.1 nM
- Activity (Mus musculus [4]): Active

SMILES: CN(C)c1ccc(-c2nc(-c3ccc(I)cc3)no2)cc1
- logD [2]: 3.22

SMILES: Oc1ccc(-c2nnc(-c3ccc(I)cc3)o2)cc1
- Ki [3]: 230 nM

SMILES: OCCOCCOCCOc1ccc(-c2nnc(-c3ccc(I)cc3)o2)cc1
- Ki [3]: 258 nM

SMILES: OCCOc1ccc(-c2nnc(-c3ccc(I)cc3)o2)cc1
- Ki [3]: 282 nM

SMILES: OCCOCCOc1ccc(-c2nnc(-c3ccc(I)cc3)o2)cc1
- Ki [3]: 349 nM

SMILES: COc1ccc(-c2nc(-c3ccc(I)cc3)no2)cc1
- logD [2]: 3.37

SMILES: COc1ccc(-c2nnc(-c3ccc([125I])cc3)o2)cc1
- Drug uptake (Brain [5]): 2.74 % ID/g
- Drug uptake (Intestine [6]): 4.49 % ID/g
- Drug uptake (Stomach [7]): 1.41 %ID
- Drug uptake (Pancreas [8]): 4.74 % ID/g
- Drug uptake (Stomach [9]): 0.71 %ID
- Drug uptake (Spleen [10]): 1.51 % ID/g
- Drug uptake (Brain [11]): 0.36 % ID/g
- Drug uptake (Kidney [12]): 4.36 % ID/g
- Drug uptake (Pancreas [13]): 0.57 % ID/g
- Drug uptake (Intestine [14]): 10.06 % ID/g
- Drug uptake (Stomach [15]): 2.9 %ID
- Drug uptake (Intestine [16]): 2.07 % ID/g
- Drug uptake (Heart [17]): 4.8 % ID/g
- Drug uptake (Heart [18]): 0.92 % ID/g
- Drug uptake (Heart [19]): 0.43 % ID/g
- Drug uptake (Blood [20]): 1.26 % ID/g
- Drug uptake (Brain [21]): 3.75 % ID/g
- Drug uptake (Spleen [22]): 0.6 % ID/g
- Drug uptake (Liver [23]): 8.07 % ID/g
- Drug uptake (Blood [24]): 1.6 % ID/g
- Drug uptake (Stomach [25]): 3.12 %ID
- Drug uptake (Pancreas [26]): 0.96 % ID/g
- Drug uptake (Heart [27]): 1.73 % ID/g
- Drug uptake (Liver [28]): 9.6 % ID/g
- Drug uptake (Intestine [29]): 19.85 % ID/g
- Drug uptake (Kidney [30]): 4.85 % ID/g
- Drug uptake (Liver [31]): 4.65 % ID/g
- Drug uptake (Kidney [32]): 7.14 % ID/g
- Drug uptake (Blood [33]): 1.84 % ID/g
- Drug uptake (Spleen [34]): 2.44 % ID/g
- Drug uptake (Spleen [35]): 0.8 % ID/g
- Drug uptake (Kidney [36]): 2.48 % ID/g
- Drug uptake (Liver [37]): 12.6 % ID/g
- Drug uptake (Blood [38]): 0.8 % ID/g
- Drug uptake (Brain [39]): 1.04 % ID/g
- Drug uptake (Pancreas [40]): 1.98 % ID/g

SMILES: CN(C)c1ccc(-c2nnc(-c3ccc([125I])cc3)o2)cc1
- Drug uptake (Brain [5]): 5.93 % ID/g
- Drug uptake (Intestine [6]): 11.34 % ID/g
- Drug uptake (Stomach [7]): 4.73 %ID
- Drug uptake (Pancreas [8]): 5.32 % ID/g
- Drug uptake (Stomach [9]): 1.4 %ID
- Drug uptake (Spleen [10]): 4.1 % ID/g
- Drug uptake (Brain [11]): 1.78 % ID/g
- Drug uptake (Kidney [12]): 5.71 % ID/g
- Drug uptake (Pancreas [13]): 2.14 % ID/g
- Drug uptake (Intestine [14]): 12.58 % ID/g
- Drug uptake (Stomach [15]): 5.5 %ID
- Drug uptake (Intestine [16]): 2.28 % ID/g
- Drug uptake (Heart [17]): 3.99 % ID/g
- Drug uptake (Heart [18]): 2.03 % ID/g
- Drug uptake (Heart [19]): 1.54 % ID/g
- Drug uptake (Blood [20]): 2.53 % ID/g
- Drug uptake (Brain [21]): 2.98 % ID/g
- Drug uptake (Spleen [22]): 2.05 % ID/g
- Drug uptake (Liver [23]): 12.64 % ID/g
- Drug uptake (Blood [24]): 3.51 % ID/g
- Drug uptake (Stomach [25]): 4.79 %ID
- Drug uptake (Pancreas [26]): 2.5 % ID/g
- Drug uptake (Heart [27]): 3.55 % ID/g
- Drug uptake (Liver [28]): 15.87 % ID/g
- Drug uptake (Intestine [29]): 16.22 % ID/g
- Drug uptake (Kidney [30]): 7.8 % ID/g
- Drug uptake (Liver [31]): 10.01 % ID/g
- Drug uptake (Kidney [32]): 9.14 % ID/g
- Drug uptake (Blood [33]): 3.28 % ID/g
- Drug uptake (Spleen [34]): 3.56 % ID/g
- Drug uptake (Spleen [35]): 2.63 % ID/g
- Drug uptake (Kidney [36]): 3.81 % ID/g
- Drug uptake (Liver [37]): 19.12 % ID/g
- Drug uptake (Blood [38]): 2.21 % ID/g
- Drug uptake (Brain [39]): 3.16 % ID/g
- Drug uptake (Pancreas [40]): 4.39 % ID/g
